Screening results (PubChem)
TAG inh: reduces triacylglycerol accumulation in H9c2 cells; Nile Red lipid (TAG) fluorescence; cells loaded with 200 µM oleic acid; inhibition, % at 12.5 µM; 0.66% of 230,000 active; AID 651582;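 active means pattern-corrected inhibition of lipid staining of at least 50% with the nuclear-stain viability signal not falling by more than 50%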
Efflux pump inh: antifungal efflux pump inhibition, Nile Red retention. S. cerevisiae Candida pump triplex. inhibition, % at 10 µM. 0.44% of 330,000 active. AID 485275;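 active means plate passing quality check with inhibition over a set limit, or well fluorescence over plate mean plus 4 SD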;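 further: Nile Red retained in pooled yeast measured as flow cytometry median fluorescence; higher means more Nile Red kept so more efflux inhibition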
AHR activator: activators of human aryl hydrocarbon receptor | AHR-responsive luciferase reporter cells, luminescence | AID 2796 | activation, % at 5 µM | P35869 | 2.5% of 320,000 active; in the data active means activation above about 47%
Target sequence (P35869 whole entry, looked up): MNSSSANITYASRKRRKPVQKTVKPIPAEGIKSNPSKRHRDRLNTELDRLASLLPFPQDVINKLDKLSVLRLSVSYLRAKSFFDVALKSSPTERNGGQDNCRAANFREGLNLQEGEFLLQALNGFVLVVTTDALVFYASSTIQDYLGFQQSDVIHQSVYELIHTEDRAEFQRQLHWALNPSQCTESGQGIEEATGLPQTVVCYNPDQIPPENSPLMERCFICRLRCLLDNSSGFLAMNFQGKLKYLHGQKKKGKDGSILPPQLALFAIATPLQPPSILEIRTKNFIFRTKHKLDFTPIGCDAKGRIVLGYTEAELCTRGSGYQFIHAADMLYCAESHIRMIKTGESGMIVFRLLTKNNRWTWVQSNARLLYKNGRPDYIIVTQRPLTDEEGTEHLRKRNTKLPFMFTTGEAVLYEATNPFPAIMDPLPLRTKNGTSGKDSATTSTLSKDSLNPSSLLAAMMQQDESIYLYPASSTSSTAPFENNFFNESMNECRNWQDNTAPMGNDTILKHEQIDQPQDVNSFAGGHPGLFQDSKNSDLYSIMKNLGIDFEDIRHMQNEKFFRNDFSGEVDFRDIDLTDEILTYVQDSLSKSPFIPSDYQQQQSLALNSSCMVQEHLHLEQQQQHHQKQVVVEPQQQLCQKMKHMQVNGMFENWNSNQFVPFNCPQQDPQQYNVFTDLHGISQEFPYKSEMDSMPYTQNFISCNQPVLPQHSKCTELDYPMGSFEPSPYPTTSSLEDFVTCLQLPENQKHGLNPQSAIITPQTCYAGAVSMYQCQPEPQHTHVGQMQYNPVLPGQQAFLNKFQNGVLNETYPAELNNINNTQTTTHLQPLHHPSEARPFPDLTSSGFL
Tb MetRS inh: blocks T. brucei methionyl-tRNA synthetase activity | purified T. brucei MetRS, ATP depletion, Kinase-Glo luminescence | inhibition, % at 11.9 µM | 0.4% of 360,000 active | AID 624268;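 active means inhibition above a per-plate cutoff of the control wells' mean inhibition plus 3 SD, cut at about 5.5% in these data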
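Material: T. brucei methionyl-tRNA synthetase, purified; reagent: substrates ATP, L-methionine and bulk Escherichia coli tRNA; dosing: 11.9 µM single point; timing: 15 min plus 2 h at 25 °C; detection: luminescence of leftover ATP; evaluation: % inhibition; control set: DMSO-only wells as low control; replicates: singlicate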
SMARCA2 act: increases SMARCA2 function in MMTV reporter cells | MG213 cells, MMTV-luciferase reporter, dexamethasone, overnight | activation, % at 9.1 µM | 1% of 370,000 active; in the data active means activation above about 7.8%
SMARCA2 conf: confirmation of SMARCA2 (BRM) function activators; shares compounds with SMARCA2 act; MG213 cells, MMTV-luciferase with dexamethasone, luminescence, overnight; MG213 cells expressing E1A, Rb sequestered; DMSO wells 0%, reference activator 100%; activation, % at 9.1 µM; 30% of 3,500 active;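 active means activation above its plate's cutoff, the mean activation of tested wells plus 3 SD, cut at about 7.9% in these data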
VP16 Luc act: activates GAL4-VP16 luciferase, flagging SMARCA2 activator hits; 41% of 3,500 active; AID 686939; activation, % at 9.1 µM; HEK293 GAL4-VP16 pG5luc reporter, luciferase luminescence; scaled: DMSO wells 0%, SAHA wells 100%; shares compounds with SMARCA2 act;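 active means activation above the solvent-only control well mean plus 3 SD, averaged across control plates, cut at about 5.2% in these data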
A number is an active result; n = inactive; x = no result given. Only some compounds are listed: those with a hit (about 4.1% of all), similar ones and a draw of the others.

SMILES	TAG inh	Efflux pump inh	AHR activator	Tb MetRS inh	SMARCA2 act	SMARCA2 conf	VP16 Luc act
Cc1csc(NC(=O)c2cc(C)on2)n1	n	n	n	n	11	n	7.5
Cc1ccc2c(c1)C1CS(=O)(=O)N(C3CCCC3)CN1C2 (stereo not drawn)	x	x	x	x	n	x	x
CCc1ccc(/C=N/Nc2ncnc3nc[nH]c23)cc1	n	n	n	n	8.3	n	13.0
O=S1(=O)c2c(cccc2N2CC[C@H](O)C2)OCCCN1C1CC1	x	x	x	x	n	x	x
Cn1c2ccc(Cl)cc2c2nc3ccccc3nc21	n	n	56.4	n	9.4	11.4	n
COC(=O)c1ccc(N)c2c(N)ccc(C(=O)OC)c12	x	x	x	x	n	x	x
COC(=O)[C@]12C[C@H](CC(=O)NCCCN3CCCC3=O)C(=O)N(CCC3=CCCCC3)C1=C[C@H](C1CCCC1)O[C@@H]2C	x	x	x	x	n	x	x
COc1ccc2[nH]c3c(=S)nc[nH]c3c2c1	n	n	n	n	9.7	n	n
O=C(Nc1nn[nH]n1)c1cccc(Oc2ccccc2)c1	n	n	n	n	n	x	x
COC(=O)[C@]12C[C@H](CC(=O)N3CCSCC3)C(=O)N(Cc3ccc(Cl)cc3Cl)C1=C[C@H](COCc1ccccc1)O[C@@H]2C	x	x	x	x	n	x	x
COc1ccc(NCc2nnc(SCC(=O)Nc3ccc(OC)cc3)n2C)cc1	x	n	n	n	n	x	x
NC(N)=Nc1nc2ccccc2o1	x	n	n	n	n	x	x
Cc1ccc(-c2nc(N/N=C/c3ccccc3[N+](=O)[O-])c3ccccc3n2)cc1	x	n	n	n	8.2	n	8.2
Cc1ccc(/C=C2\SC(N3CCCC3)=NC2=O)cc1	x	n	n	x	n	x	x
O=C(CSc1ccsc1[N+](=O)[O-])NCc1ccccc1	n	n	n	n	11	n	n
COc1ccc(-n2c(SCC(=O)NNC(=S)Nc3ccc(C)cc3)nnc2-c2ccccc2)cc1	x	x	x	x	n	x	x
COc1ccc(-c2nc3nc(C)c(Cc4ccccc4)c(=O)n3[nH]2)cc1	x	n	n	n	8.1	n	n
CC(C)C(=O)Nc1ccc(NC(=O)c2ccc([N+](=O)[O-])cc2Cl)cc1	x	n	n	n	n	x	x
O=C(COc1ccccc1Cl)OCC(=O)N1CCN(S(=O)(=O)c2ccccc2)CC1	n	n	n	n	11	n	n
COC(=O)C1=C(C)N(C)C(=NCc2ccc(C(F)(F)F)cc2)NC1c1ccc(F)cc1 (stereo not drawn)	x	x	x	x	n	x	x
COc1ccccc1NC(=O)Nc1cc(C(C)C)ccc1C	x	x	x	n	n	x	x
CNC(=O)C[C@H]1CC[C@H]2[C@@H](COc3ccc(NC(=O)Nc4ccccc4)cc3C(=O)N2C)O1	x	x	x	x	n	x	x
Cn1ncc([N+](=O)[O-])c1C(=O)Nc1ccc(-c2nc3ccccc3[nH]2)cc1	x	n	n	n	9.6	12	n
O=C(Nc1ccc(F)cc1F)c1ccccc1-c1ccccc1	x	n	n	n	n	x	x
COc1ccc(C(=O)OCC(=O)c2ccc(CNC(C)=O)s2)cc1	n	n	n	n	n	x	x
SMILES	TAG inh	Efflux pump inh	AHR activator	Tb MetRS inh	SMARCA2 act	SMARCA2 conf	VP16 Luc act
O=C(NCc1ccc(C(=O)NCC2CCCO2)cc1)c1cccc(Br)c1 (stereo not drawn)	x	x	x	x	n	x	x
O=C(Cn1ncc(Cl)c(Cl)c1=O)c1ccc(Cl)cc1	n	n	n	n	20.0	n	n
COc1cc(-c2nc3ccc(N4CCN(C)CC4)cc3[nH]2)cc(OC)c1OC	n	n	n	n	n	x	x
Cc1ccc(NC(=O)c2ccc([N+](=O)[O-])cc2Cl)nc1	n	n	n	n	9.1	n	9.7
CCOc1ccc(CNC(=O)CN2C(=O)CSc3ccc(S(=O)(=O)N4CCOCC4)cc32)cc1OC	x	n	n	n	8.8	n	n
Cc1ccc(C)c(OCC(=O)O/N=C(\N)c2ccccn2)c1	n	n	n	n	9.2	n	8.2
CCN(C(=O)[C@@H](C)[C@@H](O)c1ccc(C(C)=O)cc1)c1ccccc1	x	x	x	x	n	x	x
Cc1ccccc1Cn1cc(COC(=O)N2CCOCC2)nn1	x	x	x	x	n	x	x
Cc1ccc(OCc2nc3c4c(ncn3n2)-c2ccccc2CC42CCCC2)cc1	x	n	n	n	n	x	x
COc1ccccc1CN(C)C(=O)c1ccc(S(=O)(=O)NCc2ccco2)cc1	n	n	n	n	11	n	n
O=C(O)c1ccc(C=NNC(=O)c2cccc3ccccc23)cc1	n	x	x	n	n	x	x
CCc1cc2c(nc1CC)CCCN2S(=O)(=O)c1ccc(F)cc1	x	x	x	x	n	x	x
Fc1ccc(-c2cnc(-c3cccs3)o2)cc1	n	n	n	n	9.2	10.2	5.4
COCc1ccc(C(=O)N(C)CC2CCCN(CCc3ccc(OC)cc3)C2)o1 (stereo not drawn)	x	n	n	n	9.8	n	n
COc1ccccc1C(=O)N1CCC2CCN(C(=O)c3ccccc3)C2C1 (stereo not drawn)	x	x	x	x	n	x	x
C=CCNC(=O)c1c(Br)cnn1-c1ccc(C)cc1	x	n	n	n	9.2	10.6	10.7
O=[N+]([O-])c1ccccc1N/N=C\c1ccccc1F	n	n	n	n	9.1	8.9	14
CCn1cc(CNC(=O)NC2CCCCC2)c(C)n1	x	n	n	n	12	n	n
Cc1ccc(-n2ncc(N(C)C)c(Cl)c2=O)cc1	n	n	n	n	n	x	x
Cc1ccc(C(=O)NC2CCCCN(C(C)C)C2=O)cc1 (stereo not drawn)	x	x	x	x	n	x	x
CN1CCN(c2ccc(NC(=O)c3ccc(-c4ccc(Cl)cc4)o3)cc2)CC1	n	n	n	n	9.1	n	n
Clc1ccc(-c2nc3ccccc3[nH]2)cn1	n	n	n	n	n	x	x
O=C(COC(=O)CN1C(=O)c2ccccc2C1=O)Nc1ccc(S(=O)(=O)N2CCCC2)cc1	n	n	n	n	9.4	n	n
CC(=O)C1=C(C)N(CC(C)C)C(=S)NC1c1cccc(Cl)c1 (stereo not drawn)	x	x	x	x	n	x	x
CCCCc1c(-c2ccccc2OC)ncn1Cc1ccccc1Cl	x	x	x	x	n	x	x
SMILES	TAG inh	Efflux pump inh	AHR activator	Tb MetRS inh	SMARCA2 act	SMARCA2 conf	VP16 Luc act
Cc1ccc(-n2c(C)cc(C=C(C#N)C#N)c2C)cc1	n	n	n	n	12	n	n
COc1cc(/C=C2\Oc3cc(O)ccc3C2=O)ccc1O	x	n	n	n	10.2	17.5	10.4
O=C(CS(=O)(=O)c1cn(Cc2ccc(Cl)cc2)c2ccccc12)N1CCCC1	n	n	n	n	n	x	x
CN(C)c1cnn(-c2ccccc2)c(=O)c1Cl	x	n	n	n	8.5	n	n
Oc1ccc(Nc2ccnc3cc(Cl)ccc23)cc1	x	n	n	n	n	x	x
COC(=O)[C@]12C[C@H](CC(=O)NCC3CCCCC3)C(=O)N(Cc3ccco3)C1=C[C@H](C(C)(C)C)O[C@@H]2C	x	x	x	x	n	x	x
N#CCC[C@H]1CC[C@]2(CCCN(C(=O)C3CCCC3)C2)O1	x	x	x	x	n	x	x
